Measured values reported in ChEMBL document CHEMBL1641579, “Synthesis and biological evaluation of 7-substituted-1-(3-bromophenylamino)isoquinoline-4-carbonitriles as inhibitors of myosin light chain kinase and epidermal growth factor receptor” (Bioorg Med Chem, 2011).
Calls of active or inactive are those of the source. No cut-off for these calls is given here.

How the values were obtained:
[1] = test system: PC-9; experiment: Growth inhibition of human PC9 cells assessed as ATP level after 96 hrs by CellTiter-Glo assay; format: functional; conditions: PC-9, 96 h
[2] = Growth inhibition of human NCI-H1819 cells assessed as ATP level after 96 hrs by CellTiter-Glo assay; format: functional; conditions: NCI-H1819, 96 h
Method in brief: (§1)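 NSCLC lines maintained as previously described, authenticated by mutational analysis and SNP arrays. Cells seeded and incubated 24 h, then given compound (DMSO stocks) as 10 threefold serial dilutions. Viability read after 96 h as cellular ATP content (CellTiter-Glo). GI50 derived by curve fitting of half-maximal inhibition.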

[3] = test system: NCI-H1770; experiment: Growth inhibition of human NCI-H1770 cells assessed as ATP level after 96 hrs by CellTiter-Glo assay; format: functional; conditions: NCI-H1770, 96 h
Method in brief: (§2)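 NSCLC lines maintained as in earlier work and authenticated by mutational analysis and SNP arrays. Cells were plated in 384-well format and allowed 24 h before compound addition as 10 threefold serial dilutions (DMSO stocks). After 96 h, viability was read as cellular ATP by CellTiter-Glo. GI50 was fitted with an R package.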

[4] = test system: NCI-H1755; experiment: Growth inhibition of human NCI-H1755 cells assessed as ATP level after 96 hrs by CellTiter-Glo assay; format: functional; conditions: NCI-H1755, 96 h; method in brief: as §2
[5] = Growth inhibition of human HCC2279 cells assessed as ATP level after 96 hrs by CellTiter-Glo assay; format: functional; method in brief: as §2
[6] = test system: NCI-H157; experiment: Growth inhibition of human NCI-H157 cells assessed as ATP level after 96 hrs by CellTiter-Glo assay; format: functional; conditions: NCI-H157, 96 h; method in brief: as §2
[7] = Growth inhibition of human H820 cells assessed as ATP level after 96 hrs by CellTiter-Glo assay; format: functional; conditions: NCI-H820, 96 h; method in brief: as §2
[8] = Growth inhibition of human NCI-H2077 cells assessed as ATP level after 96 hrs by CellTiter-Glo assay; format: functional; conditions: NCI-H2077, 96 h
[9] = test system: EKVX; experiment: Growth inhibition of human EKVX cells assessed as ATP level after 96 hrs by CellTiter-Glo assay; format: functional; method in brief: as §2
[10] = test system: NCI-H358; experiment: Growth inhibition of human NCI-H358 cells assessed as ATP level after 96 hrs by CellTiter-Glo assay; format: functional; conditions: NCI-H358, 96 h
[11] = Growth inhibition of human COLO699 cells assessed as ATP level after 96 hrs by CellTiter-Glo assay; format: functional; conditions: COLO 699, 96 h; method in brief: as §2
[12] = Growth inhibition of human NCI-H2887 cells assessed as ATP level after 96 hrs by CellTiter-Glo assay; format: functional; conditions: NCI-H2887, 96 h
[13] = Growth inhibition of human LouNH91 cells assessed as ATP level after 96 hrs by CellTiter-Glo assay; format: functional; conditions: LOU-NH91, 96 h; method in brief: as §2
[14] = test system: NCI-H522; experiment: Growth inhibition of human NCI-H522 cells assessed as ATP level after 96 hrs by CellTiter-Glo assay; format: functional; conditions: NCI-H522, 96 h
[15] = Growth inhibition of human HCC1195 cells assessed as ATP level after 96 hrs by CellTiter-Glo assay; format: functional; method in brief: as §2
[16] = test system: NCI-H1838; experiment: Growth inhibition of human NCI-H1838 cells assessed as ATP level after 96 hrs by CellTiter-Glo assay; format: functional; conditions: NCI-H1838, 96 h; method in brief: as §1
[17] = Growth inhibition of human NCI-H1915 cells assessed as ATP level after 96 hrs by CellTiter-Glo assay; format: functional; conditions: NCI-H1915, 96 h
Method in brief: (§3)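 Human NSCLC cells, maintained as described previously and authenticated by mutational analysis and SNP arrays, were plated and incubated 24 h. Compounds were dissolved in DMSO and added as 10 threefold serial dilutions. Viability was read after 96 h as cellular ATP content by luminescence, and half-maximal inhibitory concentrations were fitted to give GI50.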

[18] = test system: NCI-H2122; experiment: Growth inhibition of human NCI-H2122 cells assessed as ATP level after 96 hrs by CellTiter-Glo assay; format: functional; conditions: NCI-H2122, 96 h
[19] = Growth inhibition of human H441 cells assessed as ATP level after 96 hrs by CellTiter-Glo assay; format: functional; conditions: NCI-H441, 96 h; method in brief: as §2
[20] = Growth inhibition of human HCC15 cells assessed as ATP level after 96 hrs by CellTiter-Glo assay; format: functional; conditions: HCC15, 96 h; method in brief: as §2
[21] = Growth inhibition of human HCC78 cells assessed as ATP level after 96 hrs by CellTiter-Glo assay; format: functional; conditions: HCC78, 96 h; method in brief: as §2
[22] = test system: NCI-H2347; experiment: Growth inhibition of human NCI-H2347 cells assessed as ATP level after 96 hrs by CellTiter-Glo assay; format: functional; conditions: NCI-H2347, 96 h
[23] = Growth inhibition of human HCC2450 cells assessed as ATP level after 96 hrs by CellTiter-Glo assay; format: functional; method in brief: as §2
[24] = Growth inhibition of human NCI-H2882 cells assessed as ATP level after 96 hrs by CellTiter-Glo assay; format: functional; conditions: NCI-H2882, 96 h
[25] = Growth inhibition of human HCC44 cells assessed as ATP level after 96 hrs by CellTiter-Glo assay; format: functional; conditions: HCC44, 96 h; method in brief: as §2
[26] = test system: NCI-H1734; experiment: Growth inhibition of human NCI-H1734 cells assessed as ATP level after 96 hrs by CellTiter-Glo assay; format: functional; conditions: NCI-H1734, 96 h; method in brief: as §2
[27] = test system: NCI-H28; experiment: Growth inhibition of human NCI-H28 cells assessed as ATP level after 96 hrs by CellTiter-Glo assay; format: functional; conditions: NCI-H28, 96 h
[28] = Growth inhibition of human NCI-H322 cells assessed as ATP level after 96 hrs by CellTiter-Glo assay; format: functional; conditions: NCI-H322, 96 h
[29] = test system: NCI-H2009; experiment: Growth inhibition of human NCI-H2009 cells assessed as ATP level after 96 hrs by CellTiter-Glo assay; format: functional; conditions: NCI-H2009, 96 h
[30] = test system: HOP-62; experiment: Growth inhibition of human HOP62 cells assessed as ATP level after 96 hrs by CellTiter-Glo assay; format: functional; conditions: HOP-62, 96 h; method in brief: as §2
[31] = Growth inhibition of human H23 cells assessed as ATP level after 96 hrs by CellTiter-Glo assay; format: functional; conditions: NCI-H23, 96 h; method in brief: as §2
[32] = test system: NCI-H1563; experiment: Growth inhibition of human NCI-H1563 cells assessed as ATP level after 96 hrs by CellTiter-Glo assay; format: functional; conditions: NCI-H1563, 96 h; method in brief: as §2
[33] = Growth inhibition of human NCI-H1944 cells assessed as ATP level after 96 hrs by CellTiter-Glo assay; format: functional; conditions: NCI-H1944, 96 h; method in brief: as §3
[34] = test system: NCI-H2030; experiment: Growth inhibition of human NCI-H2030 cells assessed as ATP level after 96 hrs by CellTiter-Glo assay; format: functional; conditions: NCI-H2030, 96 h
[35] = test system: A549; experiment: Growth inhibition of human A549 cells assessed as ATP level after 96 hrs by CellTiter-Glo assay; format: functional; conditions: A549, 96 h; method in brief: as §2
[36] = test system: Epidermal growth factor receptor (Homo sapiens), P00533 [T790M]; experiment: Inhibition of EGFR T790M mutant activation expressed in human drug-resistant H1975 cells; format: cell-based
Sequence of Epidermal growth factor receptor (Homo sapiens), P00533 [T790M] (P00533 whole entry T790M): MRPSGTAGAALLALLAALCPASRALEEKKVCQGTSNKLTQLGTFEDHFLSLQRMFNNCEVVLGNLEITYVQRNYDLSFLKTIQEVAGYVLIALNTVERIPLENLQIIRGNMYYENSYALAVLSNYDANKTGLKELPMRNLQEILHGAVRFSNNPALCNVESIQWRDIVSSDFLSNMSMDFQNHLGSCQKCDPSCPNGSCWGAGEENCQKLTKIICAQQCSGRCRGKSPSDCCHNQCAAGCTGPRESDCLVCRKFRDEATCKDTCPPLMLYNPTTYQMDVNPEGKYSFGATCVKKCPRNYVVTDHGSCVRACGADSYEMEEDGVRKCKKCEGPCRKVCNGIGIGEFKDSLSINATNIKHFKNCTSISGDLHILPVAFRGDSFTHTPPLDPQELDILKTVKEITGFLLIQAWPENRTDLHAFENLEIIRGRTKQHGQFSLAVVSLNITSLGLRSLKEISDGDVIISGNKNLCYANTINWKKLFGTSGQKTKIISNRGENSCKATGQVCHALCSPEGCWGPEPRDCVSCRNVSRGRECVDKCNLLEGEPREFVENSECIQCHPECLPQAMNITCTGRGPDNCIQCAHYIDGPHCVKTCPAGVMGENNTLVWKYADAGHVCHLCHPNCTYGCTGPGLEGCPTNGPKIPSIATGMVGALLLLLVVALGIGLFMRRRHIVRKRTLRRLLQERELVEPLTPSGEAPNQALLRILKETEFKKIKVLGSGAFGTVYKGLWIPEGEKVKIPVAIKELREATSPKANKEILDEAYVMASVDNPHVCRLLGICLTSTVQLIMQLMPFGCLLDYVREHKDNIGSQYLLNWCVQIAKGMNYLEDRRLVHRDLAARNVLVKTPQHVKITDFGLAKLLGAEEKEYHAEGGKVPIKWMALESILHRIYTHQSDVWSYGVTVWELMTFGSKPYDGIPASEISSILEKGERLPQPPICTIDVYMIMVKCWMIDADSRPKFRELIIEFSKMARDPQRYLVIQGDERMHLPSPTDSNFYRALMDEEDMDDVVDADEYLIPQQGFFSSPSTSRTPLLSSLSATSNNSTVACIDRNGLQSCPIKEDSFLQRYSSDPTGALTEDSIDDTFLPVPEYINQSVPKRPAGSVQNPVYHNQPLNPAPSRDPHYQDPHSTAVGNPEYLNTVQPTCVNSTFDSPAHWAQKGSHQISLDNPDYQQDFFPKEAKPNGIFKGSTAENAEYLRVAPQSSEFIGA

## CN(C)C/C=C/C(=O)Nc1ccc2c(C#N)cnc(Nc3cccc(Br)c3)c2c1
[1]
  GI50: 4.68 µM
[2]
  GI50: 7.59 µM
[3]
  GI50: 9.02 µM
[4]
  GI50: 9.89 µM
[5]
  GI50: 10.6 µM
[6]
  GI50: 12 µM
[7]
  GI50: 12.9 µM
[8]
  GI50: 13.2 µM
[9]
  GI50: 14.5 µM
[10]
  GI50: 14.5 µM
[11]
  GI50: 15.3 µM
[12]
  GI50: 15.5 µM
[13]
  GI50: 15.7 µM
[14]
  GI50: 17.2 µM
[15]
  GI50: 17.6 µM
[16]
  GI50: 18.2 µM
[17]
  GI50: 18.2 µM
[18]
  GI50: 18.8 µM
[19]
  GI50: 19.1 µM
[20]
  GI50: 19.3 µM
[21]
  GI50: 19.7 µM
[22]
  GI50: 22.9 µM
[23]
  GI50: 22.9 µM
[24]
  GI50: 23.7 µM
[25]
  GI50: 23.7 µM
[26]
  GI50: 24.3 µM
[27]
  GI50: 24.8 µM
[28]
  GI50: 24.8 µM
[29]
  GI50: 26.3 µM
[30]
  GI50: 26.9 µM
[31]
  GI50: 29.9 µM
[32]
  GI50: 30.9 µM
[33]
  GI50: 33.9 µM
[34]
  GI50: 34.3 µM
[35]
  GI50: 40 µM
[36]
  inhibition: Active
